Reference: ChEMBL document CHEMBL1932938, “From COX-2 inhibitor nimesulide to potent anti-cancer agent: synthesis, in vitro, in vivo and pharmacokinetic evaluation” (Eur J Med Chem, 2012)

How the values were obtained:
HT-29 = assay: Cytotoxicity against human HT-29 cells after 48 hrs by MTT assay; assay type: functional, cell-based; conditions: HT-29, 48 h
Method in brief: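 HT29 cells (ATCC) kept in RPMI1640 with 10% heat-inactivated FBS, L-glutamine and pyruvate at 37 °C, 5% CO2. Cells plated 24 h, then exposed 48 h to graded compound concentrations in DMSO (0.1% final) beside vehicle controls. Incubated 2 h with 0.5 mg/ml MTT, formazan dissolved in DMSO, A570 read. Six replicates; IC50 from viability.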

SK-BR-3 [1] = assay: Cell cycle arrest in human SK-BR-3 cells assessed as accumulation at Sub-G1 phase at 0.25 uM after 24 hrs using propidium iodide staining by FACS analysis; assay type: functional
SK-BR-3 [2] = assay: Cell cycle arrest in human SK-BR-3 cells assessed as accumulation at G1 phase at 0.25 uM after 3 hrs using propidium iodide staining by FACS analysis; assay type: functional
Method in brief: (§1)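 SKBR-3 cells in RPMI1640 with 10% heat-inactivated FBS at 37 °C and 5% CO₂ were treated for the stated times. Cells were fixed overnight in 70% EtOH at −20 °C, then stained with propidium iodide buffer (38 mM sodium citrate pH 7.5, 69 µM PI, 120 µg/mL RNase A) for 15 min at room temperature in the dark. Up to 1×10⁴ gated cells were analyzed by flow cytometry, giving percent distribution per phase.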

RXF 393 = assay: Growth inhibition of human RXF393 cells after 48 hrs by SRB assay; assay type: functional
NCI-H522 = assay: Growth inhibition of human NCI-H522 cells after 48 hrs by SRB assay; assay type: functional
SK-MEL-2 = assay: Growth inhibition of human SK-MEL-2 cells after 48 hrs by SRB assay; assay type: functional
HCC 2998 = assay: Growth inhibition of human HCC2998 cells after 48 hrs by SRB assay; assay type: functional
SK-BR-3 [3] = assay: Cell cycle arrest in human SK-BR-3 cells assessed as accumulation at G2/M phase at 5 uM after 3 hrs using propidium iodide staining by FACS analysis; assay type: functional; method in brief: as §1
UACC-62 = assay: Growth inhibition of human UACC62 cells after 48 hrs by SRB assay; assay type: functional
SN12C = assay: Growth inhibition of human SN12C cells after 48 hrs by SRB assay; assay type: functional
MCF7 = assay: Growth inhibition of human MCF7 cells after 48 hrs by SRB assay; assay type: functional
[4] = Tmax in Sprague-Dawley rat plasma at 20 mg/kg, ip; assay type: ADME, organism-based; design: dose 20 mg/kg, route intraperitoneal
Method in brief: (§2)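 Male Sprague–Dawley rats (300–350 g, n=3), fasted overnight with water allowed. Single 20 mg/kg i.p. dose in PBS with 0.1% Tween80 and 20% DMSO. Blood taken from saphenous and femoral veins into heparinized tubes at 0, 0.25, 0.5, 1, 2, 4, 8 and 24 h. Plasma quantified by LC-MS/MS (MRM, 483.3→404.3) after tert-butyl methyl ether/hexane extraction. Parameters derived non-compartmentally.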

SK-BR-3 [5] = assay: Cell cycle arrest in human SK-BR-3 cells assessed as accumulation at G2/M phase at 0.10 uM after 3 hrs using propidium iodide staining by FACS analysis; assay type: functional; method in brief: as §1
SK-BR-3 [6] = assay: Cell cycle arrest in human SK-BR-3 cells assessed as accumulation at G1 phase at 0.10 uM after 12 hrs using propidium iodide staining by FACS analysis; assay type: functional; method in brief: as §1
SNB-19 = assay: Growth inhibition of human SNB19 cells after 48 hrs by SRB assay; assay type: functional
SK-BR-3 [7] = assay: Cell cycle arrest in human SK-BR-3 cells assessed as accumulation at S phase at 0.50 uM after 6 hrs using propidium iodide staining by FACS analysis; assay type: functional
SK-BR-3 [8] = assay: Cell cycle arrest in human SK-BR-3 cells assessed as accumulation at S phase at 0.50 uM after 24 hrs using propidium iodide staining by FACS analysis; assay type: functional
[9] = Mean residence time (0 to t) in Sprague-Dawley rat at 20 mg/kg, ip; assay type: ADME, organism-based; design: dose 20 mg/kg, route intraperitoneal; conditions: in vivo; method in brief: as §2
SK-BR-3 [10] = assay: Cell cycle arrest in human SK-BR-3 cells assessed as accumulation at S phase at 5 uM after 6 hrs using propidium iodide staining by FACS analysis; assay type: functional
SK-BR-3 [11] = assay: Cell cycle arrest in human SK-BR-3 cells assessed as accumulation at Sub-G1 phase at 5 uM after 24 hrs using propidium iodide staining by FACS analysis; assay type: functional
SK-BR-3 [12] = assay: Cell cycle arrest in human SK-BR-3 cells assessed as accumulation at S phase at 0.25 uM after 3 hrs using propidium iodide staining by FACS analysis; assay type: functional
SK-OV-3 = assay: Growth inhibition of human SKOV3 cells after 48 hrs by SRB assay; assay type: functional
Hs-578T = assay: (§3) Growth inhibition of human Hs 578T cells after 48 hrs by SRB assay; assay type: functional
[13] = as §3; assay type: functional
DU-145 = assay: Growth inhibition of human DU145 cells after 48 hrs by SRB assay; assay type: functional
CAKI-1 = assay: Growth inhibition of human Caki1 cells after 48 hrs by SRB assay; assay type: functional
NCI-H23 = assay: Growth inhibition of human NCI-H23 cells after 48 hrs by SRB assay; assay type: functional
SK-BR-3 [14] = assay: Cell cycle arrest in human SK-BR-3 cells assessed as accumulation at G2/M phase at 0.10 uM after 6 hrs using propidium iodide staining by FACS analysis; assay type: functional; method in brief: as §1
OVCAR-8 = assay: Growth inhibition of human OVCAR8 cells after 48 hrs by SRB assay; assay type: functional
SK-BR-3 [15] = assay: Cell cycle arrest in human SK-BR-3 cells assessed as accumulation at G1 phase at 5 uM after 24 hrs using propidium iodide staining by FACS analysis; assay type: functional; method in brief: as §1
SK-BR-3 [16] = assay: Cell cycle arrest in human SK-BR-3 cells assessed as accumulation at G1 phase at 0.10 uM after 3 hrs using propidium iodide staining by FACS analysis; assay type: functional; method in brief: as §1
SK-BR-3 [17] = assay: Cell cycle arrest in human SK-BR-3 cells assessed as accumulation at S phase at 0.10 uM after 24 hrs using propidium iodide staining by FACS analysis; assay type: functional; method in brief: as §1
[18] = read-out: LC50 (the source's name)

Cc1ccc(C)c(COc2cc(NC(=O)c3ccc4c(c3)OCO4)ccc2N(C)S(C)(=O)=O)c1
IC50 (HT-29): 460 nM
Activity (SK-BR-3 [1]): 24.95%
Activity (SK-BR-3 [2]): 69.63%
growth inhibition (GI) (RXF 393): Dose-dependent effect
GI50 (RXF 393; RXF 393, 48 h): 128 nM
TGI (RXF 393; RXF 393, 48 h): 403 nM
growth inhibition (GI) (NCI-H522): Dose-dependent effect
GI50 (NCI-H522; NCI-H522, 48 h): 33.5 nM
TGI (NCI-H522; NCI-H522, 48 h): 240 nM
CC50 (NCI-H522; NCI-H522, 48 h, read-out: LC50 (the source's name)): > 100000 nM
growth inhibition (GI) (SK-MEL-2): Dose-dependent effect
GI50 (SK-MEL-2; SK-MEL-2, 48 h): 89.7 nM
TGI (SK-MEL-2; SK-MEL-2, 48 h): 616 nM
CC50 (SK-MEL-2; SK-MEL-2, 48 h, read-out: LC50 (the source's name)): > 100000 nM
growth inhibition (GI) (HCC 2998): Dose-dependent effect
TGI (HCC 2998; HCC 2998, 48 h): 392 nM
CC50 (HCC 2998; HCC 2998, 48 h, read-out: LC50 (the source's name)): 2970 nM
Activity (SK-BR-3 [3]): 11.57%
growth inhibition (GI) (UACC-62): Dose-dependent effect
GI50 (UACC-62; UACC-62, 48 h): 414 nM
TGI (UACC-62; UACC-62, 48 h): > 100000 nM
CC50 (UACC-62; UACC-62, 48 h, read-out: LC50 (the source's name)): > 100000 nM
GI50 (SN12C): 472 nM
TGI (SN12C): > 100000 nM
growth inhibition (GI) (SN12C): Dose-dependent effect
CC50 (SN12C; [18]): > 100000 nM
growth inhibition (GI) (MCF7): Dose-dependent effect
TGI (MCF7; MCF7, 48 h): > 100000 nM
CC50 (MCF7; MCF7, 48 h, read-out: LC50 (the source's name)): > 100000 nM
Tmax [4]: 2 h
Activity (SK-BR-3 [5]): 8.83%
Activity (SK-BR-3 [6]): 73.14%
growth inhibition (GI) (SNB-19): Dose-dependent effect
GI50 (SNB-19; SNB-19, 48 h): 537 nM
TGI (SNB-19; SNB-19, 48 h): > 100000 nM
CC50 (SNB-19; SNB-19, 48 h, read-out: LC50 (the source's name)): > 100000 nM
Activity (SK-BR-3 [7]): 14.73%
Activity (SK-BR-3 [8]): 11.21%
MRT last [9]: 6 h
Activity (SK-BR-3 [10]): 14.61%
Activity (SK-BR-3 [11]): 27.62%
Activity (SK-BR-3 [12]): 16.34%
growth inhibition (GI) (SK-OV-3): Dose-dependent effect
GI50 (SK-OV-3; SK-OV-3, 48 h): 285 nM
TGI (SK-OV-3; SK-OV-3, 48 h): > 100000 nM
CC50 (SK-OV-3; SK-OV-3, 48 h, read-out: LC50 (the source's name)): > 100000 nM
growth inhibition (GI) (Hs-578T): Dose-dependent effect
GI50 [13]: 87 nM
CC50 [13, 18]: > 100000 nM
growth inhibition (GI) (DU-145): Dose-dependent effect
GI50 (DU-145; DU-145, 48 h): 159 nM
TGI (DU-145; DU-145, 48 h): 457 nM
CC50 (DU-145; DU-145, 48 h, read-out: LC50 (the source's name)): > 100000 nM
growth inhibition (GI) (CAKI-1): Dose-dependent effect
TGI (CAKI-1; CAKI-1, 48 h): > 100000 nM
CC50 (CAKI-1; CAKI-1, 48 h, read-out: LC50 (the source's name)): > 100000 nM
growth inhibition (GI) (NCI-H23): Dose-dependent effect
GI50 (NCI-H23; NCI-H23, 48 h): 162 nM
TGI (NCI-H23; NCI-H23, 48 h): > 100000 nM
CC50 (NCI-H23; NCI-H23, 48 h, read-out: LC50 (the source's name)): > 100000 nM
Activity (SK-BR-3 [14]): 9.07%
growth inhibition (GI) (OVCAR-8): Dose-dependent effect
GI50 (OVCAR-8; OVCAR-8, 48 h): 265 nM
TGI (OVCAR-8; OVCAR-8, 48 h): > 100000 nM
CC50 (OVCAR-8; OVCAR-8, 48 h, read-out: LC50 (the source's name)): > 100000 nM
Activity (SK-BR-3 [15]): 31.87%
Activity (SK-BR-3 [16]): 70.84%
Activity (SK-BR-3 [17]): 8.91%
